Only some compounds are listed: those with a hit (about 2.3% of all), similar ones and a draw of the others.
Rpn11 block: blocks the human proteasome subunit Rpn11. O00487. human 26S proteasome, Ub4-pepOG fluorescence polarization; 20S core pre-blocked with epoxomicin. inhibition, % at 20 µM. 360,000 compounds, 0.59% hits. AID 588493;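 active = inhibition at 20 µM, scaled to each plate's controls, above about 33%, limit read from the data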
STEP block: STEP (human) phosphatase inhibition | inhibition, % at 20 µM | recombinant STEP, OMFP fluorogenic substrate, fluorescence | AID 588621 | P54829 | 360,000 compounds, 0.25% hits;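 active = inhibition at 20 µM, scaled per plate between control wells, above about 37%, limit read from the data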;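 also: 0% = DMSO with enzyme and substrate and 100% = substrate only without enzyme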
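Assay system: isolated STEP enzyme / Timing: 20 min at room temperature, dark / Doses: 20 µM, 1% DMSO / Technique: fluorescence intensity, excitation 480 nm, emission 540 nm / Reagent: fluorogenic phosphatase substrate OMFP at 25 µM final / Measure: percent inhibition scaled to no-enzyme and uninhibited-enzyme controls, plate-pattern corrected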
LMPTP block: blocks human LMPTP phosphatase; P24666; recombinant LMPTP-A, OMFP fluorogenic substrate, fluorescence intensity; inhibition, % at 20 µM; 360,000 compounds, 0.22% hits;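 active = compounds that cut the enzyme signal by at least half of the control window in the single-dose screen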;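 also: plate controls were DMSO wells with enzyme plus substrate for no effect and substrate without enzyme for full effect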
Target sequence (P24666 whole entry, looked up): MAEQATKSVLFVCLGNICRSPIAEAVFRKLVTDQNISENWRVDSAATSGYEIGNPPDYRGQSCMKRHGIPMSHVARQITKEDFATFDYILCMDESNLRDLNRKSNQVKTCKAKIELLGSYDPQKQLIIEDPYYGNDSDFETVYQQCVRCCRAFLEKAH
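Assay system: LMPTP-A enzyme. Input: 0.625 nM LMPTP-A final. Probe or stimulus: 400 µM OMFP. Compound dosing: single 20 µM dose. Schedule: 50 min dark incubation at room temperature. Detection: fluorescence intensity of OMFP turnover product. Read-out: percent inhibition versus substrate-only and uninhibited controls. Benchmarks: no-enzyme low control, uninhibited high control.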
SUMO1 PPI mod: SUMO1-SIM interaction modulation. P63165. SUMO1 binding to a labelled peptide, TR-FRET, 1 h. inhibition, % at 20 µM. 360,000 compounds, 0.33% hits; in the data active = inhibition above about 37%
Target sequence (P63165 whole entry, looked up): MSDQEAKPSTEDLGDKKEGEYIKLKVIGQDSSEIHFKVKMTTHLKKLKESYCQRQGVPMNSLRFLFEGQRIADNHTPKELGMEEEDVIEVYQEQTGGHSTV
Scp1 inh: blocks human Scp-1 phosphatase activity | Q9GZU7 | Recombinant Scp1, phosphopeptide, malachite green phosphate absorbance | inhibition, % at 20 µM | 340,000 compounds, 0.88% hits;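 active = inhibition above about 50% at 20 µM, limit read from the data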;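 also: plate controls were DMSO wells with enzyme for no effect and wells lacking enzyme for full effect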
Target sequence (Q9GZU7 76-261 limits assumed): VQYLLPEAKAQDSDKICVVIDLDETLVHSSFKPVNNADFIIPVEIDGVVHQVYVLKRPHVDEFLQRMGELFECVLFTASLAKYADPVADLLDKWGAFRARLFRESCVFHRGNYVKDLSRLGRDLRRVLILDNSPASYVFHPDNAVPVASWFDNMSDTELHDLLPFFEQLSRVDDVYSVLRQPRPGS
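Material – SCP-1 phosphatase catalytic domain, residues 76-261 · Buffer or medium – Acidic Tris acetate buffer with magnesium and detergent · Also added – Phospho 17-mer peptide substrate · Compound – single 20 µM dose, 1% DMSO · Times – 45 min room-temperature reaction, 5 min colour, 30 min stabiliser · Technique – Phosphate-binding colour reagent, absorbance read at 630 nm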
DNMT1 block: inhibitors of human DNMT1; P26358; DNMT1 molecular beacon, Hinp1I cleavage, fluorescence; inhibition (reported as % activation of signal), % at 10 µM; 360,000 compounds, 0.83% hits; in the data active = inhibition above about 50%
Numbers without * were called inactive; x = not tested or not shown.

SMILES	Rpn11 block	STEP block	LMPTP block	SUMO1 PPI mod	Scp1 inh	DNMT1 block
COc1cccc(C(=O)C2CCCN(C(=O)CCC3=NNC(=O)CC3)C2)c1 (configuration not stated)	-3.2	-1.6	-1.7	1.1	4.5	0.2
CCOC(=O)/C=c1\s/c(=C\c2ccc(-c3ccccc3)cc2)c(=O)n1CC(=O)NCc1ccc2c(c1)OCO2	7.0	5.0	3.1	-2.4	-2.3	-5.1
Cc1nnc(NC(=O)CSc2ccccc2N)s1	-2.8	-2.3	1.7	2.9	1.3	-2.2
O=C(OCC(=O)N1CCN(C(=O)c2ccco2)CC1)c1cc(-c2ccc(Cl)c(Cl)c2Cl)nc2ccccc12	6.8	1.8	3.4	64.3*	-6.7	-12.8
Cc1cc(C)cc(NC(=O)c2ccc(CNc3c(N4CCCC4)c(=O)c3=O)cc2)c1	2.7	0.5	0.4	51.5*	-4.0	-3.9
S=C(NCCCN1CCOCC1)NCCCN1CCOCC1	-6.0	93.6*	-7.2	-1.6	-2.4	-0.6
COc1ccc(Br)cc1S(=O)(=O)N1CCN=C1c1ccccc1	11.5	-2.3	0.3	-5.7	-6.7	-1.5
COc1ccc(S(=O)(=O)N2Cc3ccccc3CC2C(=O)Nc2ccc3c(c2)OCO3)cc1 (configuration not stated)	2.1	-1.8	1.2	-2.7	-14.1	-7.8
Oc1ccc2ccccc2c1/C=N/Nc1ccccc1	1.7	51.9*	-0.3	-2.6	-16.6	-26.7
N#Cc1cccc(C(=O)OCC(=O)c2ccc3c(c2)NC(=O)CO3)c1	0.2	4.4	5.5	2.0	3.1	1.5
COc1cccc(C2Nc3c(F)cc(Br)cc3C3C=CCC32)c1OC (configuration not stated)	-9.6	-2.3	2.8	8.1	-10.5	-35.7
Nc1nonc1-c1nc2ccccc2n1CC(=O)N/N=C/c1ccc(-c2cccc(C(=O)O)c2)o1	3.8	13.7	7.1	22.2	72.0*	27.2
CCCCc1nnc(NC(=O)COC)s1	-3.1	-0.2	0.8	-0.5	-6.0	0.5
CN(C)CCCN=c1cc(-c2ccccc2)oc2ccc(Cl)cc12	-18.2	0.2	-5.6	-4.6	-4.6	52.3*
NC(=O)c1cnccc1C=Cc1ccccc1	1.6	-1.7	-1.6	-12.7	2.6	-0.1
CCC(C)C(NC(=O)C(Cc1ccc(O)cc1)NC(=O)OCc1ccccc1)C(=O)OC (configuration not stated)	9.2	1.4	-0.2	2.0	x	0.5
Cc1c(Br)c([N+](=O)[O-])nn1C(C)C(=O)N1CCc2ccccc2C1 (configuration not stated)	7.2	1.1	-0.4	-13.2	-2.0	-2.5
c1coc(-c2nc(-c3ccco3)c(-c3ccco3)nc2-c2ccco2)c1	x	94.1*	81.8*	83.2*	92.7*	116.8*
O=C1CCCN1CCCNc1nc(NCc2cccs2)nc2ccsc12	-9.6	0.9	74.0*	0.7	x	-0.2
CC(=Cc1ccccc1)C=C1SC(=S)N(CCCC(=O)Nc2ccc(C(=O)O)c(O)c2)C1=O	15.2	6.5	45.0	-0.6	x	70.5*
COc1ccc(CC(=O)OCC(=O)NCc2ccc(C)cc2)cc1OC	-1.6	-4.7	-3.0	-2.0	0.0	4.0
CCN(CC)c1ccc(NC(=O)Cn2ncc3c(C)n(Cc4ccccc4F)c(C)c3c2=O)c(C)c1	5.6	4.2	5.2	-2.8	-7.8	60.0*
CC1CCN(CC(O)COC2CC(C)CC(C)(C)C2)CC1 (configuration not stated)	-1.8	-0.6	-1.6	4.2	17.6	0.9
CC(C)(C)OC(=O)N1CCC(c2cc(=O)n3[nH]cc(C(=O)Nc4ccc(F)c(Cl)c4)c3n2)CC1	5.1	-2.3	5.6	50.6*	6.0	-10.0
CC[C@@]1(O)C(=O)OCc2c1cc1n(c2=O)Cc2cc3c(CN(C)C)c(O)ccc3nc2-1	-181.5	-5.8	0.2	-28.9	-3.8	22.6
O=C(CSc1ncnc2nc[nH]c12)c1ccc2ccccc2c1	-4.6	-0.2	1.2	-20.8	3.8	-7.2
Cn1c(=O)c([N+](=O)[O-])c(NCc2ccc3c(c2)OCO3)c2ccccc21	-6.1	2.7	4.2	-11.2	-6.6	-1.9
Cc1cccc(OCC(=O)NNC(=O)c2ccc([N+](=O)[O-])cc2)c1	1.5	1.2	-0.1	-17.2	-0.7	-1.5

Screening results (PubChem BioAssay)
